In ChEMBL document CHEMBL3526151, “Reversible disulfide formation of the glutamate carboxypeptidase II inhibitor E2072 results in prolonged systemic exposures in vivo” (Drug Metab Dispos, 2012):

Legend:
[1] = Apparent volume of distribution in Sprague-Dawley rat at 10 mg/kg, po administered via gavage measured under fed conditions by LC-MS/MS analysis; format: ADME, organism-based; design: dose 10 mg/kg, route oral; conditions: in vivo
Procedure, shortened: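 Nonfasted male Sprague-Dawley rats given a single 10 mg/kg oral dose in 50 mM HEPES buffered saline, pH 7.4. Plasma collected 0.25–24 h into heparin/NEM tubes and assayed by LC-MS/MS. Noncompartmental parameters derived, including Cl/F and Vd/F. Mean ± S.D., n = 6–9.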

[2] = Cmax in Sprague-Dawley rat at 10 mg/kg, iv by LC-MS/MS analysis; format: ADME, organism-based; design: dose 10 mg/kg, route intravenous; conditions: in vivo
Procedure, shortened: (§1)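 Male Sprague-Dawley rats dosed intravenously at 10 mg/kg (n = 6). Blood sampling extended to 7 days into heparin tubes containing NEM. Plasma assayed for parent and homodisulfide by LC-MS/MS, calibration range 1–5000 ng/ml. Noncompartmental analysis, t1/2 = 0.693/λz. Mean ± S.D.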

[3] = AUC(0 to infinity) in Sprague-Dawley rat at 10 mg/kg, iv by LC-MS/MS analysis; format: ADME, organism-based; design: time infinity, dose 10 mg/kg, route intravenous; conditions: plasma; procedure, shortened: as §1
[4] = Tmax in cynomolgus monkey at 5 mg/kg, iv administered as bolus injection by LC-MS/MS analysis; format: ADME, organism-based, Macaca fascicularis; design: dose 5 mg/kg, route intravenous; conditions: in vivo
Procedure, shortened: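 Cynomolgus monkeys (n=3) dosed at 5 mg/kg nominal, TCEP-treated 50 mM HEPES solution, either as i.v. bolus (cephalic or saphenous vein) or orally. Arterial cannula blood into heparin/NEM tubes for up to 9 days. Plasma parent and homodisulfide measured by LC-MS/MS; Tmax observed.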

Cynomolgus monkey = experiment: Clearance in cynomolgus monkey at 5 mg/kg, iv administered as bolus injection by LC-MS/MS analysis; format: ADME, organism-based, Macaca fascicularis; design: dose 5 mg/kg, route intravenous; conditions: in vivo
Procedure, shortened: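 Cynomolgus monkeys (n = 3) given a 5 mg/kg intravenous bolus via cephalic or saphenous vein. Dosing solution in 50 mM HEPES, TCEP-treated. Arterial cannula blood collected up to 9 days into heparin/NEM tubes. Plasma assayed by LC-MS/MS. Noncompartmental analysis.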

[5] = Cmax in Sprague-Dawley rat brain at 10 mg/kg, po administered as single dose measured per gm of tissue by LC-MS/MS analysis; format: ADME, organism-based; design: dose 10 mg/kg, route oral
Procedure, shortened: (§2)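 Male Sprague-Dawley rats were dosed orally with 10 mg/kg/day, either once or daily for 5 days; n = 4 per group. Blood was taken by cardiac puncture and liver, kidney, brain and sciatic nerve were collected at 0–8 h post-dose. Tissues were homogenized in PBS containing NEM at equal volume per gram. NEM-derivatized analyte was extracted with methanol and quantified by LC-MS/MS (1–5000 ng/ml). Cmax is the observed value.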

[6] = Cmax in Sprague-Dawley rat plasma at 10 mg/kg/day, po administered for 5 days by LC-MS/MS analysis; format: ADME, organism-based; design: dose 10 mg/kg/day, route oral; procedure, shortened: as §2
[7] = Primary phase half life in Sprague-Dawley rat at 10 mg/kg, iv by LC-MS/MS analysis; format: ADME, organism-based; design: dose 10 mg/kg, route intravenous; conditions: in vivo, read-out: alphat1/2 (converted)
[8] = Phase 2 metabolic stability in dog liver microsomes assessed as compound remaining at 10 uM measured for 1 hr by LC-MS/MS analysis; format: ADME, Canis lupus familiaris; conditions: read-out: Stability
Procedure, shortened: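 For glucuronidation, compound was preincubated at 37°C in 50 mM Tris-HCl, pH 7.5, with 0.5 mg/ml liver microsomes, 8 mM MgCl2 and 25 µg/ml alamethicin. Reactions were started in duplicate with 2 mM UDPGA (final). Samples were taken up to 1 h, quenched with acetonitrile containing internal standard, and compound disappearance was measured by LC-MS/MS.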

[9] = Phase 1 metabolic stability in dog liver microsomes assessed as compound remaining at 10 uM measured for 1 hr by LC-MS/MS analysis in absence of cofactors; format: ADME, Canis lupus familiaris; conditions: read-out: Stability
Procedure, shortened: (§3)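 Cofactor-free controls were run for each microsomal incubation: 0.5 mg/ml liver microsomes with 10 µM compound, omitting cofactors, so that cofactor-independent degradation could be measured. Samples were taken up to 1 h, quenched with acetonitrile containing internal standard, and the percent remaining was determined by LC-MS/MS.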

[10] = Phase 2 metabolic stability in human liver microsomes assessed as compound remaining at 10 uM measured for 1 hr by LC-MS/MS analysis in absence of cofactors; format: ADME; conditions: read-out: Stability; procedure, shortened: as §3
Rattus norvegicus = experiment: Analgesic activity in Sprague-Dawley rat chronic constriction injury model assessed as change in paw withdrawal latency at 10 mg/kg/day, po measured 4 days after drug treatment cessation (reference value: -2.85 +/-0.32 s); format: functional
[11] = AUC(0 to last) in Sprague-Dawley rat at 30 mg/kg, iv administered as bolus injection measured under fasted conditions by LC-MS/MS analysis; format: ADME, organism-based; design: time 0 - last, dose 30 mg/kg, route intravenous; conditions: plasma
Procedure, shortened: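 Male Sprague-Dawley rats (280–330 g), jugular vein cannulated, fasted overnight until 4 h post-dose. Single tail-vein bolus of 0.1, 1, 10 or 30 mg/kg in 50 mM HEPES buffered saline, pH 7.4. Blood drawn 0–24 h into heparin tubes containing NEM. Plasma quantified by LC-MS/MS after NEM derivatization. Noncompartmental analysis: AUClast by linear trapezoidal rule, Cl = dose/AUC0-∞. Mean ± S.D., n = 4–9.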

[12] = Half life in Sprague-Dawley rat at 10 mg/kg, iv administered as bolus injection measured under fasted conditions by LC-MS/MS analysis; format: ADME, organism-based; design: dose 10 mg/kg, route intravenous; conditions: in vivo

Vd/F [1]: 1.09 L/kg | Cmax [2]: 57200 ng/mL | AUC(0-inf) [3]: 87 µg·h/mL | Tmax [4]: 4.8 min | CL (Cynomolgus monkey): 0.367 mL/min/kg | Cmax [5]: 25 ng/g | Cmax [6]: 6080 ng/mL | half-life [7]: 52.2 min | remaining at 1 h, 10 µM [8]: > 90% | remaining at 1 h, 10 µM [9]: > 90% | remaining at 1 h, 10 µM [10]: > 90% | AUC(0-t) [11]: 202 µg·h/mL | half-life [12]: 213 min
SMILES: O=C(O)c1cccc(-c2cccc(CCS)c2C(=O)O)c1
Time (Rattus norvegicus): -1.36 s
